Screening data deposited in PubChem BioAssay by several laboratories.
TbHK1 inh: Trypanosoma brucei hexokinase 1 inhibitors, primary screen, biochemical, G6PDH-coupled NADH absorbance, MLSCN library; AID 1430, 2008; actives 0.11% (n = 220,000); recombinant TbHK1, G6PDH-coupled NADH A340; inhibition, % at 10 µM;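 active means inhibition of 50% or more in the single-dose primary screen; inactive means inhibition below 50%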
p97 ATPase inh: inhibitors of human p97 ATPase, primary screen, biochemical; Transitional endoplasmic reticulum ATPase (Homo sapiens), P55072; recombinant p97 ATPase, Kinase-Glo ATP luminescence, 3 h; inhibition, % at 8 µM; actives 0.42% (n = 220,000); AID 1481, 2009; in the data active means inhibition above about 15%;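 further: 0% = DMSO vehicle and 100% = wells lacking enzyme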
Runt-SMMHC FRET: inhibitors of RUNX1 Runt–CBFb-SMMHC binding, primary screen, biochemical, FRET, Cerulean-Runt, Venus-CBFb-SMMHC, uHTS; actives 0.74% (n = 220,000); inhibition, % at 20 µM; Cerulean-Runt/Venus-CBFb-SMMHC FRET ratio 530/480, 1 h; AID 1434, 2008; Runt-related transcription factor 1 (Homo sapiens) + Core-binding factor subunit beta …;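 active means mean inhibition across duplicate retests at 20 µM reaching about 50%, limit read from the data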;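 further: 0% = DMSO wells and 100% = wells with excess untagged CBFb-SMMHC; inhibitors lower the FRET ratio by blocking Runt binding to CBFb-SMMHC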
Target sequence (Q01196 whole entry, looked up): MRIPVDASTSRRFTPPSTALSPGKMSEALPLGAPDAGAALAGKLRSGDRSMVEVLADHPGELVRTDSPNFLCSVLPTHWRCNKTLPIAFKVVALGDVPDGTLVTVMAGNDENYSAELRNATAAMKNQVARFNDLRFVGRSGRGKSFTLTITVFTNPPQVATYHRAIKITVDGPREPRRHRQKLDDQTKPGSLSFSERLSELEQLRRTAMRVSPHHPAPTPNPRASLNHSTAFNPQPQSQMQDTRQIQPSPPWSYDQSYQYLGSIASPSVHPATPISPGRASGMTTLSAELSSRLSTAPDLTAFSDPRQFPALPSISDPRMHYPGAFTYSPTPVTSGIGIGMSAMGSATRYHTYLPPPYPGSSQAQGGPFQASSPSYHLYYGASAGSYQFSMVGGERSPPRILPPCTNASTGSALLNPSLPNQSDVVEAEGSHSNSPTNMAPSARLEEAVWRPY
Target sequence (Q13951 whole entry, looked up): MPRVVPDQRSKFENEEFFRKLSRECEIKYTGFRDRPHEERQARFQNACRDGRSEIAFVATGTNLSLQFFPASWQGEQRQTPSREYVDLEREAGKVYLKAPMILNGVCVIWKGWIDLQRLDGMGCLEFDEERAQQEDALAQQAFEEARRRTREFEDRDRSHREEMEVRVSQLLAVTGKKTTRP
RanGTP-Impb inh: inhibitors of RanGTP-importin-beta interaction, primary screen, biochemical, FRET, CFP-Ran, YFP-importin-beta, homogeneous. inhibition, % (concentration not given with the values). AID 2216, 2009. actives 1.1% (n = 300,000). Ran GTPase (GTP-bound) - importin-beta complex. cell-free CFP-Ran/YFP-importin-beta FRET ratio;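 active means more than half of the replicate wells show a fall in the fluorescence ratio signal beyond about 16%, limit read from the data, passing the limit was not always enough; inconclusive means exactly half of the replicate wells pass the set limit; inactive means fewer than half of replicates pass the limit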;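 further: 0% = DMSO wells and 100% = Ran loaded with GDP instead of GTP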
Hck-Nef inh: inhibitors of Nef-activated human Hck kinase, primary screen, biochemical, Z-Lyte FRET, 384-well, Hck-YEEI; Tyrosine-protein kinase HCK (Homo sapiens), P08631; Recombinant Hck-YEEI plus Nef, Z-Lyte FRET kinase assay; inhibition, % at 20 µM; actives 0.68% (n = 220,000); AID 463187, 2010;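 active means Hck-Nef kinase inhibition above about 50%, limit read from the data; inactive means inhibition below that limit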;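 further: 0% = DMSO with Hck plus Nef and 100% = Hck alone without Nef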
Runt-CBFb FRET: inhibitors of RUNX1 Runt–CBFb binding, primary screen, biochemical, FRET, Cerulean-Runt, Venus-CBFb, uHTS; Runt-related transcription factor 1 (Homo sapiens) + Core-binding factor subunit beta …; Cerulean-Runt/Venus-CBFb FRET ratio 530/480, 1 h; inhibition, % at 20 µM; actives 0.46% (n = 220,000); AID 1496, 2009;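 active means inhibition over about 50% at 20 µM in the single-dose screen, limit read from the data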;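 further: 0% = DMSO wells and 100% = excess unlabeled CBFb competitor control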
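Assay system: Cerulean-Runt domain fusion protein, energy donor; Signal: fluorescence energy transfer, 422 nm excitation, 530/480 nm emission; Timing: 1 h compound exposure, room temperature; Control set: unlabeled CBFb; Medium: Tris buffer pH 7.5 with salts and BSA; Compound: single test concentration of 20 µM, 1% DMSO final; Probe or stimulus: Venus-CBFb 100 nM.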
Starred values were filed as active, the others as inactive. An excerpt weighted towards active compounds, which were near 2.1% of everything screened.

What do the screens show for `Fc1ccc(-c2cc3nc(-c4ccccc4)cc(N4CCN(CCN5CCOCC5)CC4)n3n2)cc1`?
TbHK1 inh: -8.6; p97 ATPase inh: -2.3; Runt-SMMHC FRET: 10.9; RanGTP-Impb inh: 21.8*; Hck-Nef inh: 5.5; Runt-CBFb FRET: 3.9

What do the screens show for `CC(C)COc1ccc(/C=C2/Sc3ccccc3C2=O)cc1`?
TbHK1 inh: 2.0; p97 ATPase inh: 0.0; Runt-SMMHC FRET: -33.8; RanGTP-Impb inh: 43.1*; Hck-Nef inh: -0.4; Runt-CBFb FRET: -12.5

Results for O=C(COC(=O)c1cc(-c2cccs2)nc2ccccc12)NC1CCS(=O)(=O)C1 (configuration not stated) ?
TbHK1 inh: -2.4; p97 ATPase inh: -4.9; Runt-SMMHC FRET: 9.1; RanGTP-Impb inh: 7.8; Hck-Nef inh: -12.2

How did Cc1ccc(NC(=O)CN2C(=O)S/C(=C/c3ccc(-c4cc(C(=O)O)ccc4C)o3)C2=O)cc1C do in these assays?
TbHK1 inh: 30.9; p97 ATPase inh: 0.6; Runt-SMMHC FRET: -42.1; RanGTP-Impb inh: 35.8*; Hck-Nef inh: 15.7; Runt-CBFb FRET: 13.1

Results for Cc1cc(C(=O)O)ccc1-c1ccc(/C=C2\NC(=O)N(Cc3ccc(F)cc3)C2=O)o1 ?
TbHK1 inh: -12.3; p97 ATPase inh: 6.5; Runt-SMMHC FRET: 80.3*; RanGTP-Impb inh: 64.9*; Hck-Nef inh: 46.7; Runt-CBFb FRET: 115.9*

Results for O=C(CN1CCN(Cc2cccc(F)c2)CC1)NCc1ccccc1 ?
RanGTP-Impb inh: 4.9

Results for Cc1ccccc1C(=O)NC(=S)Nc1sc2c(c1C#N)CCCC2 ?
TbHK1 inh: -11.4; p97 ATPase inh: 3.5; Runt-SMMHC FRET: 15.0; RanGTP-Impb inh: 6.6; Hck-Nef inh: 3.4; Runt-CBFb FRET: 25.4

How did CCc1nc2sc(C(C)=O)c(N)c2c2c1CCCC2 do in these assays?
TbHK1 inh: 7.5; p97 ATPase inh: 7.6; Runt-SMMHC FRET: 81.0*; RanGTP-Impb inh: 28.0*; Hck-Nef inh: 37.1; Runt-CBFb FRET: 34.1

How did Cc1cccc(C(=O)N/N=C/c2coc3ccccc3c2=O)c1 do in these assays?
RanGTP-Impb inh: -0.4

Results for CCN1CCc2c(C#N)c(N3CCOCC3)nc(NCc3ccccc3)c2C1 ?
TbHK1 inh: -14.7; p97 ATPase inh: -3.9; Runt-SMMHC FRET: 58.1*; RanGTP-Impb inh: 27.8*; Hck-Nef inh: 4.1; Runt-CBFb FRET: 40.4

What do the screens show for `O=C(O)c1cc2cc(Oc3ccccc3)ccc2[nH]1`?
RanGTP-Impb inh: -2.5

What do the screens show for `Cc1cc(C)c(C)c(S(=O)(=O)N2CCC(C(=O)NCC(c3ccccc3)N(C)C)CC2)c1C` (configuration not stated)?
RanGTP-Impb inh: 2.4

Results for Cc1ccc(C2C3=C(CC(C)(C)CC3=O)N(CCN3CCOCC3)C3=C2C(=O)CC(C)(C)C3)cc1 ?
TbHK1 inh: -17.3; p97 ATPase inh: -1.8; Runt-SMMHC FRET: 79.3*; RanGTP-Impb inh: 124.5*; Hck-Nef inh: 37.8; Runt-CBFb FRET: 10.4

Results for COc1cccc(Nc2ncnc3ccccc23)c1 ?
TbHK1 inh: -25.2; p97 ATPase inh: 2.4; Runt-SMMHC FRET: -0.7; RanGTP-Impb inh: 2.1; Hck-Nef inh: 13.0; Runt-CBFb FRET: 1.0

Results for COc1ccc2nc3c(cc2c1)c(NC(=O)CC(C)C)nn3CC(C)C ?
RanGTP-Impb inh: 74.3*

Results for CCOc1cccc(NC(=O)/C(C#N)=C\c2cn(CC(=O)O)c3ccccc23)c1 ?
RanGTP-Impb inh: 27.8*

Results for Cc1ccc(-n2c3nc(=O)n(C)c(=O)c-3cc3ccccc32)cc1 ?
TbHK1 inh: -12.1; p97 ATPase inh: 4.5; Runt-SMMHC FRET: 81.1*; RanGTP-Impb inh: 86.2*; Hck-Nef inh: 28.3; Runt-CBFb FRET: 10.0

What do the screens show for `COc1cc(CNc2ccc(C(=O)O)cc2)cc(Br)c1OCC(=O)NC(C)(C)C`?
TbHK1 inh: 3.0; p97 ATPase inh: -1.7; Runt-SMMHC FRET: 2.1; RanGTP-Impb inh: -1.6; Hck-Nef inh: 1.7; Runt-CBFb FRET: -2.8

Results for COC(=O)C1CCN(C(=O)COC(=O)C2CCN(S(=O)(=O)c3ccc(C)c(C)c3)CC2)CC1 ?
RanGTP-Impb inh: 5.1
